Residues, ends and D or L forms follow the SMILES beside them. *: point of attachment. NBn2 = c1ccc(CN(Cc2ccccc2)*)cc1; X3 = C1CCN(N(N2CCCCC2)*)CC1; NHBn = c1ccc(CN*)cc1; Piv = CC(C)(C)C(=O)*
Biological target: T1, Pyroglutamylated RF-amide peptide receptor (Homo sapiens, UniProt Q96P65)
T1 sequence (Q96P65 whole entry): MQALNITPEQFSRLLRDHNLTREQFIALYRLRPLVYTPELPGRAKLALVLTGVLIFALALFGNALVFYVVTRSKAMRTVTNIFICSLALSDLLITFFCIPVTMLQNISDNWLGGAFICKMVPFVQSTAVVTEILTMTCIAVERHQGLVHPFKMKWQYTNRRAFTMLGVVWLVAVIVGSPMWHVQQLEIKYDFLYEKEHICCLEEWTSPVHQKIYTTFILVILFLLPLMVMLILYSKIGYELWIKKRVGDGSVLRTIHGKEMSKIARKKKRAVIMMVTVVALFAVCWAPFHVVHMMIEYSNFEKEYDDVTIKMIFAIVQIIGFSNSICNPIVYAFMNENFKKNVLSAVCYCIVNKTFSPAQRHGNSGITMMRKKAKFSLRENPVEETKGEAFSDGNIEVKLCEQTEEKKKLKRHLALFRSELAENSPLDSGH
Test: Agonist activity at DYKDDDDK-flagged human GPR103 receptor expressed in CHO-K1 cells co-expressing G-protein alpha16 assessed as stimulation of calcium mobilization after 2 mins by fluorometric analysis
Type: functional, cell-based
Summary of the method: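 CHO-K1 cells stably expressing Gα16 and C-terminally flag-tagged human GPR103 (Geneticin-selected), plated at 40 000 cells/well 24 h before assay. Loaded with 2 μM Fluo-4AM for 1 h, washed, then 30 min in HBSS with 2.5 mM probenecid and 5 mM HEPES. Peptides added at 10^-12 to 10^-5 M final and fluorescence read for 2 min. Triplicates; EC50 from sigmoidal variable-slope fit, at least three experiments.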

In order of falling EC50:
1. CC(C)(C)C(=O)NCC(=O)NCC(=O)N[C@@H](Cc1ccccc1)C(=O)N[C@@H](CO)C(=O)N[C@@H](Cc1ccccc1)C(=O)N[C@@H](CCCN=C(N)N)C(=O)N[C@@H](Cc1ccccc1)C(N)=O (Piv-GGFSFRF-NH2)  2540 nM
2. NCCCC[C@H](N)C(=O)NCC(=O)NCC(=O)N[C@@H](Cc1ccccc1)C(=O)N[C@@H](CO)C(=O)N[C@@H](Cc1ccccc1)C(=O)N[C@@H](CCCN=C(N)N)C(=O)N[C@@H](Cc1ccccc1)C(N)=O (H-KGGFSFRF-NH2)  1710 nM
3. N=C(N)NCCC[C@H](NC(=O)[C@H](Cc1ccccc1)NC(=O)[C@H](CO)NC(=O)[C@H](Cc1ccccc1)NC(=O)CNC(=O)CNC(=O)[C@H](CCCCN)NC(=O)[C@H](CCCCN)NC(=O)[C@@H](N)CCCNC(=N)N)C(=O)N[C@@H](Cc1ccccc1)C(N)=O (H-RKKGGFSFRF-NH2)  282 nM
4. CC(C)C[C@H](NC(=O)[C@H](CC(N)=O)NC(=O)CNC(=O)[C@H](CC(C)C)NC(=O)[C@@H]1CCCN1C(=O)CNC(=O)[C@H](CO)NC(=O)[C@@H](N)[C@@H](C)O)C(=O)N[C@@H](C)C(=O)N[C@@H](CCC(=O)O)C(=O)N[C@@H](CCC(=O)O)C(=O)N[C@@H](CC(C)C)C(=O)N[C@@H](CC(N)=O)C(=O)NCC(=O)N[C@@H](Cc1ccc(O)cc1)C(=O)N[C@@H](CO)C(=O)N[C@@H](CCCNC(=N)N)C(=O)N[C@@H](CCCCN)C(=O)N[C@@H](CCCCN)C(=O)NCC(=O)NCC(=O)N[C@@H](Cc1ccccc1)C(=O)N[C@@H](CO)C(=O)N[C@@H](Cc1ccccc1)C(=O)N[C@@H](CCCNC(=N)N)C(=O)N[C@@H](Cc1ccccc1)C(=O)N(N1CCCCC1)N1CCCCC1 (H-TSGPLGNLAEELNGYSRKKGGFSFRF-X3)  282 nM
5. NCCCC[C@H](NC(=O)[C@H](CCCCN)NC(=O)[C@H](CCCN=C(N)N)NC(=O)[C@@H](N)CO)C(=O)NCC(=O)NCC(=O)N[C@@H](Cc1ccccc1)C(=O)N[C@@H](CO)C(=O)N[C@@H](Cc1ccccc1)C(=O)N[C@@H](CCCN=C(N)N)C(=O)N[C@@H](Cc1ccccc1)C(N)=O (H-SRKKGGFSFRF-NH2)  237 nM
6. CC(C)C[C@H](NC(=O)[C@H](CC(N)=O)NC(=O)CNC(=O)[C@H](CC(C)C)NC(=O)[C@@H]1CCCN1C(=O)CNC(=O)[C@H](CO)NC(=O)[C@@H](N)[C@@H](C)O)C(=O)N[C@@H](C)C(=O)N[C@@H](CCC(=O)O)C(=O)N[C@@H](CCC(=O)O)C(=O)N[C@@H](CC(C)C)C(=O)N[C@@H](CC(N)=O)C(=O)NCC(=O)N[C@@H](Cc1ccc(O)cc1)C(=O)N[C@@H](CO)C(=O)N[C@@H](CCCNC(=N)N)C(=O)N[C@@H](CCCCN)C(=O)N[C@@H](CCCCN)C(=O)NCC(=O)NCC(=O)N[C@@H](Cc1ccccc1)C(=O)N[C@@H](CO)C(=O)N[C@@H](Cc1ccccc1)C(=O)N[C@@H](CCCNC(=N)N)C(=O)N[C@@H](Cc1ccccc1)C(=O)N(Cc1ccccc1)Cc1ccccc1 (H-TSGPLGNLAEELNGYSRKKGGFSFRF-NBn2)  166 nM
7. NCCCC[C@H](NC(=O)[C@H](CCCCN)NC(=O)[C@H](CCCN=C(N)N)NC(=O)[C@H](CO)NC(=O)[C@@H](N)Cc1ccc(O)cc1)C(=O)NCC(=O)NCC(=O)N[C@@H](Cc1ccccc1)C(=O)N[C@@H](CO)C(=O)N[C@@H](Cc1ccccc1)C(=O)N[C@@H](CCCN=C(N)N)C(=O)N[C@@H](Cc1ccccc1)C(N)=O (H-YSRKKGGFSFRF-NH2)  138 nM
8. NCCCC[C@H](NC(=O)[C@H](CCCCN)NC(=O)[C@H](CCCN=C(N)N)NC(=O)[C@H](CO)NC(=O)[C@H](Cc1ccc(O)cc1)NC(=O)CNC(=O)[C@@H](N)CC(N)=O)C(=O)NCC(=O)NCC(=O)N[C@@H](Cc1ccccc1)C(=O)N[C@@H](CO)C(=O)N[C@@H](Cc1ccccc1)C(=O)N[C@@H](CCCN=C(N)N)C(=O)N[C@@H](Cc1ccccc1)C(N)=O (H-NGYSRKKGGFSFRF-NH2)  95.3 nM
9. CC(C)C[C@H](NC(=O)[C@H](CC(N)=O)NC(=O)CNC(=O)[C@H](CC(C)C)NC(=O)[C@@H]1CCCN1C(=O)CNC(=O)[C@H](CO)NC(=O)[C@@H](N)[C@@H](C)O)C(=O)N[C@@H](C)C(=O)N[C@@H](CCC(=O)O)C(=O)N[C@@H](CCC(=O)O)C(=O)N[C@@H](CC(C)C)C(=O)N[C@@H](CC(N)=O)C(=O)NCC(=O)N[C@@H](Cc1ccc(O)cc1)C(=O)N[C@@H](CO)C(=O)N[C@@H](CCCNC(=N)N)C(=O)N[C@@H](CCCCN)C(=O)N[C@@H](CCCCN)C(=O)NCC(=O)NCC(=O)N[C@@H](Cc1ccccc1)C(=O)N[C@@H](CO)C(=O)N[C@@H](Cc1ccccc1)C(=O)N[C@@H](CCCNC(=N)N)C(=O)NCc1ccccc1 (H-TSGPLGNLAEELNGYSRKKGGFSFR-NHBn)  67 nM
10. CC(C)C[C@H](NC(=O)[C@@H]1CCCN1)C(=O)NCC(=O)N[C@@H](CC(N)=O)C(=O)N[C@@H](CC(C)C)C(=O)N[C@@H](C)C(=O)N[C@@H](CCC(=O)O)C(=O)N[C@@H](CCC(=O)O)C(=O)N[C@@H](CC(C)C)C(=O)N[C@@H](CC(N)=O)C(=O)NCC(=O)N[C@@H](Cc1ccc(O)cc1)C(=O)N[C@@H](CO)C(=O)N[C@@H](CCCN=C(N)N)C(=O)N[C@@H](CCCCN)C(=O)N[C@@H](CCCCN)C(=O)NCC(=O)NCC(=O)N[C@@H](Cc1ccccc1)C(=O)N[C@@H](CO)C(=O)N[C@@H](Cc1ccccc1)C(=O)N[C@@H](CCCN=C(N)N)C(=O)N[C@@H](Cc1ccccc1)C(N)=O (H-PLGNLAEELNGYSRKKGGFSFRF-NH2)  43.2 nM
11. CC(C)C[C@H](NC(=O)[C@H](CC(N)=O)NC(=O)CNC(=O)[C@H](CC(C)C)NC(=O)[C@@H]1CCCN1C(=O)CNC(=O)[C@H](CO)NC(=O)[C@@H](N)[C@@H](C)O)C(=O)N[C@@H](C)C(=O)N[C@@H](CCC(=O)O)C(=O)N[C@@H](CCC(=O)O)C(=O)N[C@@H](CC(C)C)C(=O)N[C@@H](CC(N)=O)C(=O)NCC(=O)N[C@@H](Cc1ccc(O)cc1)C(=O)N[C@@H](CO)C(=O)N[C@@H](CCCN=C(N)N)C(=O)N[C@@H](CCCCN)C(=O)N[C@@H](CCCCN)C(=O)NCC(=O)NCC(=O)N[C@@H](Cc1ccccc1)C(=O)N[C@@H](CO)C(=O)N[C@@H](Cc1ccccc1)C(=O)N[C@@H](CCCN=C(N)N)C(=O)N[C@@H](Cc1ccccc1)C(=O)NCc1ccccc1 (H-TSGPLGNLAEELNGYSRKKGGFSFRF-NHBn)  39 nM
12. CC(C)C[C@H](NC(=O)[C@H](CCC(=O)O)NC(=O)[C@H](CCC(=O)O)NC(=O)[C@H](C)NC(=O)[C@H](CC(C)C)NC(=O)[C@@H](N)CC(N)=O)C(=O)N[C@@H](CC(N)=O)C(=O)NCC(=O)N[C@@H](Cc1ccc(O)cc1)C(=O)N[C@@H](CO)C(=O)N[C@@H](CCCNC(=N)N)C(=O)N[C@@H](CCCCN)C(=O)N[C@@H](CCCCN)C(=O)NCC(=O)NCC(=O)N[C@@H](Cc1ccccc1)C(=O)N[C@@H](CO)C(=O)N[C@@H](Cc1ccccc1)C(=O)N[C@@H](CCCNC(=N)N)C(=O)N[C@@H](Cc1ccccc1)C(N)=O (H-NLAEELNGYSRKKGGFSFRF-NH2)  30.2 nM
13. CC(C)C[C@H](NC(=O)[C@H](CC(N)=O)NC(=O)CNC(=O)[C@H](CC(C)C)NC(=O)[C@@H]1CCCN1C(=O)CNC(=O)[C@H](CO)NC(=O)[C@@H](N)[C@@H](C)O)C(=O)N[C@@H](C)C(=O)N[C@@H](CCC(=O)O)C(=O)N[C@@H](CCC(=O)O)C(=O)N[C@@H](CC(C)C)C(=O)N[C@@H](CC(N)=O)C(=O)NCC(=O)N[C@@H](Cc1ccc(O)cc1)C(=O)N[C@@H](CO)C(=O)N[C@@H](CCCNC(=N)N)C(=O)N[C@@H](CCCCN)C(=O)N[C@@H](CCCCN)C(=O)NCC(=O)NCC(=O)N[C@@H](Cc1ccccc1)C(=O)N[C@@H](CO)C(=O)N[C@@H](Cc1ccccc1)C(=O)N[C@@H](CCCNC(=N)N)C(=O)N[C@@H](Cc1ccccc1)C(N)=O (H-TSGPLGNLAEELNGYSRKKGGFSFRF-NH2)  10.4 nM
